Data from publication PMC3351724 (Journal of Medicinal Chemistry, 2012).

Experiments:
[1] = Human liver microsomal incubations; assay type: in vitro ADME
Procedure, shortened: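 Test compound at 1 µM incubated with human liver microsomes (1 mg/mL) plus NADPH; samples taken at 0, 10, 30 and 60 min; parent compound remaining measured.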

[2] = In vivo pharmacokinetic parameters; settings: parent 8b in rat after oral administration of the 8b salt, 20 mg/kg
Procedure, shortened: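 Rats dosed orally at 20 mg/kg with the test form; parent compound measured in plasma. Parameters derived: Cmax, Tmax, half-life, volume of distribution, AUC0-t and calculated total clearance (ClT).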

[3] = tested on: 3D7 strain of P. falciparum; experiment: In vitro antimalarial activity versus 3D7 Plasmodium falciparum; assay type: cell-based; settings: 3D7, read-out: IC50 (nM) 3D7 ± SD, 3D7 strain of P. falciparum

Row | Structure (SMILES) | parent compound present after 60 min incubation ([1]; 1 μM, human liver microsomes 1 mg/mL, NADPH, 60 min) | CLint scaled at 1 µM ([1]; human, liver microsomes) [mL/min/kg] | ClT [2] [mL/h/kg] | IC50 [3] [nM]
1 | Cc1c(-c2ccc(-c3ccc(OC(F)(F)F)cc3)nc2)[nH]c2ccccc2c1=O [8b] | Greater than 60% | 1.78 | 276.3 | –
2 | CCOC(=O)c1c(-c2ccc(-c3ccc(OC(F)(F)F)cc3)nc2)[nH]c2ccccc2c1=O [compound 21] | – | – | – | 103
3 | O=c1c(CO)c(-c2ccc(-c3ccc(OC(F)(F)F)cc3)nc2)[nH]c2ccccc12 [compound 22] | – | – | – | 987
